Compound activity (PubChem BioAssay)
Rin1-Abl PPI inh: blocks binding of human Rin1 to Abl. P00519+Q13671. TR-FRET Rin1/Abl binding, biochemical. inhibition, % at 7.35 µM. 360,000 tested, 0.4% active. AID 588664; in the data active = inhibition above about 5%, passing the limit was not always enough
MBD2 inh: inhibitors of human MBD2 binding to methylated oligonucleotide; inhibition, % at 4.4 µM; AID 686964; TR-FRET; 370,000 tested, 0.31% active; Q9UBB5; in the data active = inhibition above about 13%
Target sequence (Q9UBB5 whole entry, looked up): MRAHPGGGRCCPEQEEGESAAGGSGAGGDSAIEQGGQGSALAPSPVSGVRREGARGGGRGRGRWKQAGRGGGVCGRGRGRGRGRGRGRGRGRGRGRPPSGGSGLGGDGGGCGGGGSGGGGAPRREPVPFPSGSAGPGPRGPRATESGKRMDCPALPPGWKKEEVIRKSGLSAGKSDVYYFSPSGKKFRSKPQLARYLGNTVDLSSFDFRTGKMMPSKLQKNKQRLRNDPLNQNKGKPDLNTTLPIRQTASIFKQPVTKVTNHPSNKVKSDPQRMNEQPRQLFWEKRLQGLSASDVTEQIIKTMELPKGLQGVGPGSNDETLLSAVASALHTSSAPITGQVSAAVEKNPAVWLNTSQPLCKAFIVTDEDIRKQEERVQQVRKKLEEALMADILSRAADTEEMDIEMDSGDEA
LEDGF integ inh: blocks HIV-1 LEDGF/p75-dependent DNA integration; 370,000 tested, 0.64% active; inhibition, % at 3.7 µM; TR-FRET IN-LEDGF/p75 DNA integration, Eu/Cy5; AID 743269;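 active = inhibition above the screen-wide mean plus 3 SD, cut at about 13% in these data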;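 note: signal is the Cy5 over europium emission ratio at 671 and 618 nm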
TDP2 inh: blocks human TDP2 phosphodiesterase activity. O95551. AID 720702. 370,000 tested, 0.34% active. inhibition, % at 12.8 µM. recombinant TDP2, T5PNP hydrolysis, p-nitrophenol absorbance 415 nm;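 active = inhibition above the mean of all tested compounds plus 3 SD, set per campaign, cut at about 25% in these data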
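Incubation: 2 h at 37 °C; Test system: recombinant human TDP2; Quantity: enzyme 120 nM; Read-out basis: percent inhibition; Medium: 50 mM Tris-HCl pH 7.5 with Mg2+, KCl, DTT, BSA; Repeats: single replicate; Compound: 12.8 µM single point, 1% DMSO; Signal: epi absorbance; Reagent: 5 mM T5PNP chromogenic substrate; Benchmarks: no-enzyme high, DMSO-plus-enzyme low.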
UHRF1 MBD2 ctr: UHRF1 methyl-DNA binding inhibition; 370,000 tested, 0.75% active; inhibition, % at 4.4 µM; UHRF1 binding to methylated oligo, TR-FRET; in the data active = inhibition above about 21%;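 note: UHRF1 SRA domain binding a hemimethylated CpG hairpin DNA probe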
UHRF1 ctr MBD2: inhibits human UHRF1 binding to methylated oligonucleotide, MBD2 counter-screen. shares compounds with MBD2 inh. AID 720530. inhibition, % at 4.4 µM. 1,000 tested, 25% active. TR-FRET; in the data active = inhibition above about 21%;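 note: UHRF1 SRA domain binding a labeled hemimethylated CpG hairpin DNA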
MBD2 DBD conf: MBD2-DBD methyl-DNA binding inhibition, TR-FRET confirmation. shares compounds with MBD2 inh. TR-FRET MBD2-DBD binding to methylated oligonucleotide. inhibition, % at 4.4 µM. 1,000 tested, 26% active
TDP2 confirm: human TDP2 inhibition, confirmation | shares compounds with TDP2 inh | recombinant human TDP2, absorbance read-out | inhibition, % at 12.8 µM | 1,100 tested, 22% active | AID 743263; in the data active = inhibition above about 25%
IN multimer up: counter-screen for LEDGF/p75 integration inhibitors: HIV-1 integrase multimerization activators; shares compounds with LEDGF integ inh; TR-FRET HIV-1 integrase multimerization, biochemical; activation, % at 7.7 µM; 2,000 tested, 17% active; in the data active = activation above about 8.9%
TRFRET interf: TR-FRET optical interference, LEDGF/p75 integration counter-screen; inhibition, % at 7.7 µM; 2,000 tested, under 10 active; shares compounds with LEDGF integ inh; TR-FRET optical interference counterscreen, HIV-1 IN multimerization;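 active = inhibition above the mean over all tested compounds plus 3 SD, which no compound reached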
IN-LEDGF confirm: confirmation of HIV-1 LEDGF/p75-dependent integration inhibitors | shares compounds with LEDGF integ inh | TR-FRET LEDGF/p75-dependent HIV-1 integration, biochemical | inhibition, % at 3.7 µM | 2,000 tested, 36% active | AID 1053136
Of the large screens only hits and unclear results are named; the others gave an inactive call (follow-up assays come after a bar, where shown). Hits are enriched below; roughly 1.9% of the tested compounds scored in any of these assays. Cut-off read from the data, not from the text of the source, unless noted: active = inhibition above about 14%; inactive = the rest.

O=C(COC(=O)c1cncc(Br)c1)NCc1ccco1	MBD2 inh 13.7, LEDGF integ inh 16.3, UHRF1 MBD2 ctr 43.8 | UHRF1 ctr MBD2 26.3 | MBD2 DBD conf 13.9 | IN multimer up inactive | TRFRET interf inactive | IN-LEDGF confirm 29.1
O=[N+]([O-])c1ccc(OC[C@@H](O)CN2CCC(C(O)(c3ccccc3)c3ccccc3)CC2)c(Cl)c1	none (no result: Rin1-Abl PPI inh)
N#CC1=C2SCN(Cc3ccco3)CN2C(=O)CC1c1ccccc1F (configuration not stated)	none (no result: MBD2 inh, LEDGF integ inh, TDP2 inh, UHRF1 MBD2 ctr)
O=C(CCN1C(=O)/C(=C/c2ccco2)SC1=S)Nc1ccc(O)cc1C(=O)O	MBD2 inh 68.4, LEDGF integ inh 78.1, TDP2 inh 26.9, UHRF1 MBD2 ctr 94.6 | UHRF1 ctr MBD2 37.9 | MBD2 DBD conf inactive | TDP2 confirm inactive | IN multimer up 19.3 | TRFRET interf inactive | IN-LEDGF confirm 46.0
C[C@H]1[C@@H](OC(=O)NCc2cccnc2)CC[C@@]23CCCN2C(=O)CCC[C@@H]13	none (no result: Rin1-Abl PPI inh)
O=S(=O)(Nc1nc(-c2ccco2)c(-c2ccco2)s1)c1ccc(F)cc1F	MBD2 inh 23.4, LEDGF integ inh 35.3, UHRF1 MBD2 ctr 59.0 | UHRF1 ctr MBD2 inactive | MBD2 DBD conf inactive | IN multimer up inactive | TRFRET interf inactive | IN-LEDGF confirm inactive
CCOC(=O)C(Cc1ccc(NC(=O)/C(=C\c2ccccc2)NC(=O)c2ccccc2)cc1)N1C(=O)c2ccccc2C1=O (configuration not stated)	none
CCn1c(SCC(=O)Nc2ccc(C(=O)OC)cc2)nnc1-c1cccc(Cl)c1	none (no result: Rin1-Abl PPI inh)
C=C(C)C(=O)Nc1cccc(C2=NOC3(C2)C[C@@H](C(N)=O)N(C(=O)/C=C/C=C/C)C3)c1 (some centres not stated)	MBD2 inh 47.5, LEDGF integ inh 18.0, UHRF1 MBD2 ctr 78.7 | UHRF1 ctr MBD2 87.6 | MBD2 DBD conf 59.7 | IN multimer up 40.8 | TRFRET interf inactive | IN-LEDGF confirm 19.5
Cc1ccc(-n2c(SCC(=O)Nc3cccc4ccccc34)nnc2-c2cccs2)cc1	none (no result: Rin1-Abl PPI inh)
Cn1cccc1CC(=O)NN=C/C=C\c1ccco1	MBD2 inh 66.5, LEDGF integ inh 81.2, UHRF1 MBD2 ctr 85.2 (no result: Rin1-Abl PPI inh) | UHRF1 ctr MBD2 inactive | MBD2 DBD conf inactive | IN multimer up 10.7 | TRFRET interf inactive | IN-LEDGF confirm 31.4
C=C(C)C(=O)Nc1cccc(C2=NOC3(C2)C[C@@H](C(N)=O)N(C(=O)/C(C)=C/C)C3)c1 (some centres not stated)	MBD2 inh 38.0, LEDGF integ inh 38.9, UHRF1 MBD2 ctr 88.9 | UHRF1 ctr MBD2 91.1 | MBD2 DBD conf 68.6 | IN multimer up 56.5 | TRFRET interf inactive | IN-LEDGF confirm 51.5
COC(=O)[C@@]12CCCCC=C1N(CCc1ccc(Cl)cc1)C(=O)[C@H]2CC(=O)NCc1ccc(C)o1	none (no result: Rin1-Abl PPI inh)
Cc1cc(NS(=O)(=O)c2ccc(NC(=S)NC(=O)c3cccnc3)cc2)no1	MBD2 inh 27, LEDGF integ inh 26, UHRF1 MBD2 ctr 65 | UHRF1 ctr MBD2 inactive | MBD2 DBD conf inactive | IN multimer up inactive | TRFRET interf inactive | IN-LEDGF confirm inactive
CCS(=O)(=O)Nc1ccc2c(c1)C(=O)N(C)[C@@H]1CC[C@H](CC(=O)NCCCN3CCOCC3)O[C@H]1CO2	none (no result: Rin1-Abl PPI inh)
NC(=O)c1sc2nc3c(c(-c4ccco4)c2c1N)CCC3	MBD2 inh 14.9, LEDGF integ inh 43.0, TDP2 inh 26.2, UHRF1 MBD2 ctr 47.3 | UHRF1 ctr MBD2 inactive | MBD2 DBD conf inactive | TDP2 confirm inactive | IN multimer up inactive | TRFRET interf inactive | IN-LEDGF confirm inactive
CCOc1ccc(N2CC(C(=O)Nc3nnc(Cc4ccc(OC)cc4)s3)CC2=O)cc1 (configuration not stated)	MBD2 inh 33, LEDGF integ inh 15, UHRF1 MBD2 ctr 65 | UHRF1 ctr MBD2 inactive | MBD2 DBD conf inactive | IN multimer up inactive | TRFRET interf inactive | IN-LEDGF confirm inactive
NC(N)=NC(N)=Nc1cccc2ccccc12	none
